TRPC4 potent – allosterically enhances the mouse TRPC4 cation channel | HEK293 TRPC4beta/mu-opioid, DAMGO EC20, Fluo-4 Ca2+ flux; hits give high values | B-score at 10 µM | 310,000 compounds, 0.42% hits;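 active = B-score of calcium response area above 5 SD of library B-scores, with initial fluorescence ratio within 5 SD of library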;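 note: B-score of integrated fluorescence ratio over time as area under calcium response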
Target sequence (Q9QUQ5 whole entry, looked up): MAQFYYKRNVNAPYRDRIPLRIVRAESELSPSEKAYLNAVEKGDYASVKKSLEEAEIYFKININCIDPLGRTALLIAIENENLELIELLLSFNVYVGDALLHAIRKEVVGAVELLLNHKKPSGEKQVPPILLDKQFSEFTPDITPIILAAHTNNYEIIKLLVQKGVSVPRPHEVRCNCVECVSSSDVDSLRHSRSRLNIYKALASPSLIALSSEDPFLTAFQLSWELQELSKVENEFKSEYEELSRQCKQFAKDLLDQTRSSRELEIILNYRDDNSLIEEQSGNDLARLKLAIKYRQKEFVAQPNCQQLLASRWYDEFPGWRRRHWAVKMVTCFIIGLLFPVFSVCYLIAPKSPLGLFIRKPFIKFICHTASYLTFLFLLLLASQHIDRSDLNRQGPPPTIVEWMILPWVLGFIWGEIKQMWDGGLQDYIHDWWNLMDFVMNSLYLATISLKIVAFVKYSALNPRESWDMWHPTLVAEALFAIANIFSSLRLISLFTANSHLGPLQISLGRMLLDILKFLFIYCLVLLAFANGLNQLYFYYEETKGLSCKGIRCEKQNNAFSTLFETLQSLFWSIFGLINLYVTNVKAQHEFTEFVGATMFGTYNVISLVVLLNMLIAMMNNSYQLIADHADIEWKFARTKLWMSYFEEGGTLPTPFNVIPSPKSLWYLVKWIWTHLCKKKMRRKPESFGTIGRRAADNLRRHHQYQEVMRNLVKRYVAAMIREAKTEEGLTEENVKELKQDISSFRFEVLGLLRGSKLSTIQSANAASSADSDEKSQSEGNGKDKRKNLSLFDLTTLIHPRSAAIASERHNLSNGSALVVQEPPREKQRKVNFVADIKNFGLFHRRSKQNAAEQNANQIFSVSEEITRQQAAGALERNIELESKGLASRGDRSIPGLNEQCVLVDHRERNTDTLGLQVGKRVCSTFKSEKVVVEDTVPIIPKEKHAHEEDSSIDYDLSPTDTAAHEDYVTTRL
TRPC6 inhibitor – mouse TRPC6 channel inhibition; HEK293-TRPC6, membrane potential dye, ACh-evoked depolarization; hits give low values; B-score at 10 µM; 310,000 compounds, 1.1% hits; AID 2553;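 active = B-score under library mean minus 3 SD, initial fluorescence not abnormally high, positive integrated signal ratio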;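 note: B-score derived from integrated fluorescence ratio over the kinetic read; more negative B-score means stronger inhibition of depolarization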
TRPC4 agonist – activators of mouse TRPC4 channel; Q9QUQ5; HEK293 TRPC4beta/mu-opioid, Fluo4 calcium fluorescence; hits give high values; B-score at 10 µM; 310,000 compounds, 0.49% hits;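 active = B-score above 5 SD of library B-scores, and initial fluorescence ratio not above library mean plus 5 SD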;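 note: positive B-score marks a calcium rise read as TRPC4 activation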
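Assay system: HEK293 cells stably co-expressing mouse TRPC4beta and mu-opioid receptor / Timing: Fluo4 dye loading 45 min at room temperature, 110 s recording / Signal: Fluo4 calcium-sensitive dye fluorescence, kinetic, 1 Hz baseline / Read-out: integrated baseline-normalised fluorescence ratio, converted to per-well B score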
TRPC6 activator – mouse TRPC6 channel activation. HEK293-TRPC6 membrane potential dye fluorescence; hits give high values. B-score at 10 µM. 310,000 compounds, 0.13% hits. Q61143;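 active = B-score of the integrated fluorescence ratio above library mean plus 3 SD, and starting fluorescence ratio within library mean plus 5 SD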;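 note: higher score means more depolarization so channel activation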
TRPC4 block – blocks the mouse TRPC4 cation channel. Q9QUQ5. HEK293 TRPC4beta/mu-opioid, DAMGO-evoked Fluo4 calcium flux; hits give low values. B-score at 10 µM. 300,000 compounds, 0.39% hits. AID 2247;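 active = B-score over 3 SD under the library average, no early fluorescence shift, positive overall ratio signal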
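Assay system: TRPC4beta/mu-opioid receptor HEK293 cell line; compound dosing: single concentration per test compound; detection: Fluo4 Ca2+ flux fluorescence; evaluation: per-well B score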
TRPC4 spec 2 – second check of whether TRPC6 inhibitors also affect mouse TRPC4 | shares compounds with TRPC6 inhibitor | HEK293 TRPC4/MOR, membrane potential dye fluorescence; channel activated by saturating DAMGO dose | inhibition, % at 10 µM | 920 compounds, 42% hits | AID 2776;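 active = compounds whose fluorescence signal differed from control wells by over 3 SD, either direction, in both duplicate plates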
TRPC4 spec – tests whether TRPC6 inhibitors also affect mouse TRPC4; shares compounds with TRPC6 inhibitor; HEK293 TRPC4/mu-opioid, membrane potential fluorescence; activity change, negative = inhibition, % at 10 µM; 920 compounds, 61% hits;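 active = rise or fall in signal beyond 3 SD of buffer-only wells in both replicate plates, either sign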;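 note: integrated kinetic ratio of fluorescence range over baseline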
HEK293 MPD ctr 2-1 – second check of TRPC6 inhibitor effects in parental HEK293 cells; signal change vs control, % at 10 µM; shares compounds with TRPC6 inhibitor; 920 compounds, 31% hits; parental HEK293 membrane potential dye fluorescence; maximal acetylcholine challenge after compound addition;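 active = membrane potential signal moving either way by over 3 SD of the maximum-effect control, in both duplicate plates, meaning non-specific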
HEK293 MPD ctr-1 – counter-screen for TRPC6 inhibitors: effect in parental HEK293 cells | shares compounds with TRPC6 inhibitor | parental HEK293 membrane potential dye fluorescence | membrane potential signal change, % at 10 µM | 920 compounds, 60% hits | AID 2780;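 active = membrane potential signal shifting up or down by more than 3 SD of buffer-only wells, on both duplicate plates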
HEK293 MPD ctr-2 – checks TRPC6 modulator effects in parental HEK293 cells. membrane potential signal change, % at 10 µM. membrane potential dye fluorescence. shares compounds with TRPC6 inhibitor. 2,400 compounds, 51% hits;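 active = membrane potential signal moves up or down beyond 5 SD from buffer-only wells, on both duplicate plates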
HEK293 MPD ctr 2-2 – second check of TRPC6 modulator effects in parental HEK293 cells; AID 488926; 2,400 compounds, 14% hits; inhibition, % at 10 µM; membrane potential dye fluorescence; after compound, maximal acetylcholine stimulation; shares compounds with TRPC6 inhibitor;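 active = membrane potential signal drops by more than 5 SD from the mean control signal, in both duplicate plates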;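 note: plate controls were acetylcholine ECmax control wells for no effect and buffer only wells for full effect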
TRPC4 ctr mod – tests whether TRPC6 modulators also affect mouse TRPC4; shares compounds with TRPC6 inhibitor; HEK293 TRPC4/mu-opioid, membrane potential fluorescence; percent change from control (negative = decrease, positive = increase), % at 10 µM; 2,400 compounds, 69% hits;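 active = membrane potential signal moved up or down beyond 5 SD of buffer control wells, in both duplicate plates, actives on both sides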;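 note: plate controls were assay buffer wells for no effect and DAMGO maximal-effect wells for full effect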
TRPC4 ctr inh 2 – mouse TRPC4 off-target activity of TRPC6 modulators, second screen | 2,400 compounds, 55% hits | HEK293 TRPC4/mu-opioid, membrane potential dye fluorescence; stimulated with maximal-effect DAMGO | inhibition, % at 10 µM | shares compounds with TRPC6 inhibitor | AID 488928;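 active = drop in membrane potential signal beyond 5 SD of the control wells in both duplicate plates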;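 note: TRPC4 counter screen for TRPC6 hits run under conditions tuned for TRPC6 not TRPC4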
TRPC6 block conf – mouse TRPC6 inhibitor confirmation; shares compounds with TRPC6 inhibitor; HEK293-TRPC6, membrane potential dye, ACh-evoked depolarization; inhibition, % at 10 µM; 3,300 compounds, 43% hits;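 active = fluorescence ratio falls more than 5 SD below the full-stimulation control mean, in both duplicate runs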;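 note: integrated fluorescence ratio of peak minus minimum over baseline after agonist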
TRPC6 act confirm – mouse TRPC6 activator confirmation. shares compounds with TRPC6 inhibitor. HEK293-TRPC6 membrane potential dye fluorescence, FDSS. activation, % at 10 µM. 2,800 compounds, 11% hits. AID 488961;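 active = ratio signal rise beyond 5 SD above unstimulated control wells' mean, seen in both duplicate runs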;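 note: plate controls were buffer EC0 wells for no effect and acetylcholine ECmax response for full effect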
* marks the source's active call; other numbers are inactive results; i = inactive; . = not tested or not shown. Shown are actives, neighbours in structure and some others; about 2.3% of the full set was active somewhere.

SMILES	TRPC4 potent	TRPC6 inhibitor	TRPC4 agonist	TRPC6 activator	TRPC4 block	HEK293 MPD ctr-2	HEK293 MPD ctr 2-2	TRPC4 ctr mod	TRPC4 ctr inh 2	TRPC6 block conf	TRPC6 act confirm	others
COc1cccc(CN2C(=O)C(C)N(C(=O)c3c(F)cccc3F)c3ccccc32)c1 (stereo unspecified)	i	i	i	i	i	.	.	.	.	.	.
C/C(=N\Nc1nc2ccccc2[nH]1)c1ccc(N2CCOCC2)cc1	i	-5.76*	i	i	i	i	i	-13.5%*	i	i	i
CNCC(O)COc1cccc(OC)c1 (stereo unspecified)	i	i	i	i	i	.	.	.	.	.	.
O=C(O)CCCCn1c(SCc2ccccc2Cl)nc2ccsc2c1=O	i	i	i	i	i	.	.	.	.	.	.
COc1cccc(CNC23CC4CC(CC(C4)C2)C3)c1OCc1ccccc1	i	-7.85*	i	15.3*	i	752.5%*	i	147.0%*	80.0%*	77.5%*	241.0%*
CCCn1nc(NC(=O)COC)c2cc3cccc(C)c3nc21	i	i	i	i	i	.	.	.	.	.	.
Cc1cc(C[n+]2ncsc2N)c2ncccc2c1	i	i	i	i	i	.	.	.	.	.	.
N=c1c(C(=O)NC2CCCC2)cc2c(=O)n3ccccc3nc2n1C1CCCCC1	i	-6.47*	i	i	i	-188.5%*	i	-30.5%*	50.0%*	43.5%*	i
Cc1ccc2nc3c(cc(C(=O)NC4CCCCC4)c(=N)n3C3CCCCC3)c(=O)n2c1	i	-7.81*	i	i	i	-132.5%*	i	-31.0%*	43.0%*	36.5%*	i
COc1ccc2c(n1)Sc1nc3ccccc3nc1N2	i	i	i	19.1*	i	210.5%*	i	105.5%*	i	i	i
COC(=O)c1ccccc1NC(=O)CN1CCc2ccccc2C1	i	i	i	i	i	.	.	.	.	.	.
Cc1sc(NC(=O)c2ccco2)c(C(c2cccnc2)N2CCN(c3ccc(F)cc3)CC2)c1C (stereo unspecified)	i	i	i	i	i	.	.	.	.	.	.
CC(C)N(CC#CC(O)(c1ccccc1)c1ccccc1)C(C)C	i	-6.41*	i	i	i	115.0%*	96.0%*	22.5%*	i	73.0%*	.
CSc1nc2ccc(NC(=O)c3ccc(=O)n(C)n3)cc2s1	i	-5.09*	i	i	i	i	i	i	i	i	i
CCOC(=O)c1c(-c2ccccc2)oc2ccc(OC)cc12	i	i	i	i	i	.	.	.	.	.	.
CCN(CC)CCCNc1nc2cc(OC)c(OC)cc2c2nc(-c3ccccc3)nn12	i	i	i	i	i	.	.	.	.	.	.
Cc1sc2nc(CN3CCCCC3)nc(Nc3ccc4c(c3)OCCO4)c2c1C	i	-4.98*	i	i	i	i	i	i	i	43.5%*	.
COc1cc2c(cc1OC)C(C)N(S(=O)(=O)c1ccc(C)cc1)CC2 (stereo unspecified)	i	-6.91*	i	i	i	.	.	.	.	i	.	TRPC4 spec 2=i;TRPC4 spec=-0.1%*;HEK293 MPD ctr 2-1=i;HEK293 MPD ctr-1=1.0%*
COc1cc2nc(NCCCN3CCN(C)CC3)n3nc(-c4ccccc4)nc3c2cc1OC	i	-6.6*	i	i	i	-75.0%*	i	i	63.0%*	i	i
Cc1cc(C)n(-c2nc(SCCN(C)C)c3c4c(sc3n2)COC(C)(C)C4)n1	i	-9.77*	i	i	i	.	.	.	.	56.8%*	i	TRPC4 spec 2=48.5%*;TRPC4 spec=-15.4%*;HEK293 MPD ctr 2-1=i;HEK293 MPD ctr-1=-303.5%*
COc1ccc(-c2ccc(SCC(=O)NC3CCCCC3)nn2)cc1	i	i	i	i	i	.	.	.	.	.	.
COc1ccc(C(=O)NC(=O)Nc2ncccc2C)cc1	i	i	i	i	i	.	.	.	.	.	.
Cc1noc(C)c1C(=O)Nc1nc(-c2ccccc2Cl)cs1	i	i	i	i	i	.	.	.	.	.	.
c1ccc(Cn2nnc3ccccc32)cc1	i	i	i	i	i	.	.	.	.	.	.
CS(=O)(=O)N(CC(=O)N1CCc2ccccc2C1)Cc1ccccc1	i	-6.53*	i	i	i	i	i	12.0%*	i	i	.
Clc1ccccc1OCCCCn1ccnc1	i	i	i	i	i	.	.	.	.	.	.
O=C1CSC(c2c(F)cccc2Cl)N1c1cccc(F)c1 (stereo unspecified)	i	-5.1*	i	i	i	i	i	12.0%*	i	i	i
O=C(NNC(=S)Nc1ccccc1)c1cccnc1	i	i	i	i	i	.	.	.	.	.	.
Cc1ccc(NC(=O)[C@@H](CC(C)C)NC(=O)[C@@H]2Cc3ccccc3CN2)cc1	i	-5.09*	i	i	i	i	i	i	46.5%*	65.5%*	i
COc1ccccc1N1CCN(c2nc3ccccc3nc2C(C#N)C(=O)OC(C)C)CC1 (stereo unspecified)	i	i	i	i	i	.	.	.	.	.	.

Assay outcomes: PubChem, Johns Hopkins Ion Channel Center
